Drawing on ChEMBL document CHEMBL3091318, “Potent and broad-spectrum antibacterial activity of indole-based bisamidine antibiotics: synthesis and SAR of novel analogs of MBX 1066 and MBX 1090” (2013), this text covers MIC and Ratio for 7 compounds.

What all share (type): functional
The test system of assay [1] is Staphylococcus aureus. The assay is described as follows: Antimicrobial activity against Staphylococcus aureus ATCC 25923 after 16 to 20 hrs by broth microdilution method. The method, boiled down: (§1)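 CLSI broth microdilution. Log-phase cultures in cation-adjusted Mueller–Hinton broth were seeded at 1×10^5 CFU/mL and incubated at 37 °C with shaking for 16–20 h. Compounds were diluted from DMSO stocks to a final 1% DMSO. Growth was read as OD600, and MIC was taken as the lowest concentration with no apparent growth. At least 3 runs were done, and the average MIC is reported in μg/ml.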
(In general: In broth dilution the organism is exposed to a series of concentrations in liquid medium.)

Assay [2] deals with Escherichia coli. Briefly: Antimicrobial activity against efflux pump-positive Escherichia coli K-12 after 16 to 20 hrs by broth microdilution method. The method, boiled down:
(§2)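 CLSI broth microdilution. Log-phase cultures grown in cation-adjusted Mueller–Hinton broth and seeded at 1×10^5 CFU/mL. Plates incubated at 37 °C with shaking for 16–20 h. DMSO stocks of compound were diluted into medium to 1% DMSO final. Growth was read as OD600. MIC (μg/ml) is the lowest concentration with no apparent growth, averaged over at least 3 assays.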

Assay [3] deals with Klebsiella pneumoniae. The assay is described as follows: Antimicrobial activity against Klebsiella pneumoniae ATCC 13882 after 16 to 20 hrs by broth microdilution method. The procedure, abridged:
as §2

The test system of assay [4] is Bacillus anthracis. Briefly: Antimicrobial activity against Bacillus anthracis Sterne after 16 to 20 hrs by broth microdilution method. The procedure, abridged:
as §1

Assay [5] relates to Pseudomonas aeruginosa. Briefly: Antimicrobial activity against efflux pump-positive Pseudomonas aeruginosa PAO1 ATCC BAA-47 after 16 to 20 hrs by broth microdilution method. The method, boiled down: as §2
The test system of assay [6] is Staphylococcus aureus. Briefly: Antimicrobial activity methicillin-resistant against Staphylococcus aureus clinical isolate 1094 after 16 to 20 hrs by broth microdilution method.
Assay [7] concerns Escherichia coli. Briefly: Antimicrobial activity against TolC efflux-deficient Escherichia coli K-12 after 16 to 20 hrs by broth microdilution method. The method, boiled down:
as §2

Assay [8] relates to Enterococcus faecalis. The assay is described as follows: Antimicrobial activity Enterococcus faecalis ATCC 29212 after 16 to 20 hrs by broth microdilution method. The procedure, abridged: as §2
Assay [9] concerns Haemophilus influenzae. Briefly: Antimicrobial activity against Haemophilus influenzae ATCC 10211 after 16 to 20 hrs by broth microdilution method. The procedure, abridged: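 Broth microdilution per CLSI in Haemophilus Test Medium at 37 °C under 5% CO₂ for 16–20 h, seeded at 1×10^5 CFU/mL. Compound was added from DMSO stocks to 1% DMSO final. Growth was read as OD600. MIC (μg/ml) is the lowest concentration without apparent growth, averaged from at least 3 runs.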

Assay [10] has as its system Acinetobacter baumannii. Briefly: Antimicrobial activity against Acinetobacter baumannii ATCC 19606 after 16 to 20 hrs by broth microdilution method. The method, boiled down:
as §2

Assay [11] relates to Pseudomonas aeruginosa. Briefly: Antimicrobial activity against efflux pump mexAB-oprM-deficient Pseudomonas aeruginosa PAO1 after 16 to 20 hrs by broth microdilution method. The procedure, abridged: as §2
Assay [12] relates to Enterococcus faecalis. The assay is described as follows: Antimicrobial activity vancomycin-resistant Enterococcus faecalis ATCC 51575 after 16 to 20 hrs by broth microdilution method. The procedure, abridged:
as §1

The test system of assay [13] is Pseudomonas aeruginosa. Briefly: Ratio of MBX 1066 MIC to compound MIC for Pseudomonas aeruginosa PAO1 ATCC BAA-47 after 16 to 20 hrs by broth microdilution method.
Assay [14] relates to Escherichia coli. The assay is described as follows: Ratio of MBX 1066 MIC to compound MIC for Escherichia coli K-12 after 16 to 20 hrs by broth microdilution method.
The subject of assay [15] is Escherichia coli. Briefly: Selectivity ratio of MIC for efflux pump-positive Escherichia coli K-12 to MIC for TolC efflux-deficient Escherichia coli K-12.
The subject of assay [16] is Pseudomonas aeruginosa. The assay is described as follows: Selectivity ratio of MIC for efflux pump-positive Pseudomonas aeruginosa PAO1 ATCC BAA-47 to MIC for efflux pump mexAB-oprM-deficient Pseudomonas aeruginosa PAO1.

Where only a bound is given, the exact number is not on record here.

With `CC1(C)CN=C(c2ccc3cc(-c4ccc(-c5cc6ccc(C7=NCC(C)(C)CN7)cc6[nH]5)cc4)[nH]c3c2)NC1.O=C(O)C(F)(F)F`, the MIC in assay [1] was found to be 0.31 µg/mL; in assay [2], 0.63 µg/mL; in [3], 0.63 µg/mL; in [4], 0.31 µg/mL; in assay [5], 10 µg/mL; in [6] it was 0.31 µg/mL. Moreover, the MIC in [7] was 0.63 µg/mL; in [8] it was 0.31 µg/mL; in assay [9], 2.5 µg/mL; in assay [10], above 80 µg/mL; in assay [11], 40 µg/mL; in [12] it was 0.63 µg/mL.
For the compound `O=C(O)C(F)(F)F.c1cc2cc(-c3ccc(-c4cc5ccc(C6=NCCCN6)cc5[nH]4)cc3)[nH]c2cc1C1=NCCCN1`, the MIC amounted to 0.08 µg/mL in assay [1]; 0.16 µg/mL in assay [2]; 0.31 µg/mL in assay [3]; 0.08 µg/mL in [4]; 0.31 µg/mL in assay [5]; 0.08 µg/mL in [6]. In addition, the MIC in [7] stood at 0.16 µg/mL; in assay [8], 0.08 µg/mL; in assay [9], 0.31 µg/mL; in assay [10] it was 2.5 µg/mL; in [11], 0.31 µg/mL; in assay [12], 0.08 µg/mL. For the same compound, the Ratio in [13] was above 20; in assay [14] it was 10.
In the case of `CC1CN=C(c2ccc3cc(-c4ccc(-c5cc6ccc(C7=NCC(C)CN7)cc6[nH]5)cc4)[nH]c3c2)NC1.O=C(O)C(F)(F)F` (stereo not drawn), the MIC is 0.08 µg/mL in assay [1]; 0.31 µg/mL in [2]; 0.31 µg/mL in assay [3]; 0.08 µg/mL in assay [4]; 0.63 µg/mL in assay [5]; 0.08 µg/mL in assay [6]. In addition, the MIC was 0.16 µg/mL in assay [7]; 0.16 µg/mL in assay [8]; 1.25 µg/mL in [9]; 40 µg/mL in assay [10]; 0.63 µg/mL in assay [11]; 0.08 µg/mL in assay [12].
In the case of `O=C(O)C(F)(F)F.c1cc2cc(-c3ccc(-c4cc5ccc(C6=NCCN6)cc5[nH]4)s3)[nH]c2cc1C1=NCCN1`, the MIC came out at 0.16 µg/mL in assay [1]; 0.63 µg/mL in [2]; 0.63 µg/mL in [3]; 0.16 µg/mL in assay [4]; 10 µg/mL in assay [5]; 0.31 µg/mL in assay [6]. For the same compound, the MIC in assay [7] was found to be 0.31 µg/mL; in assay [8], 1.25 µg/mL; in [9] it was 0.63 µg/mL; in assay [10] it was 10 µg/mL; in assay [11], 1.25 µg/mL; in assay [12] it was 1.25 µg/mL.
Consider `O=C(O)C(F)(F)F.OC1CN=C(c2ccc3cc(-c4ccc(-c5cc6ccc(C7=NCC(O)CN7)cc6[nH]5)cc4)[nH]c3c2)NC1` (stereo not drawn), for which the MIC in [1] was determined as 0.31 µg/mL; in assay [2] it was 1.25 µg/mL; in assay [3] it was 0.63 µg/mL; in [4] it was 0.16 µg/mL; in assay [5], 1.25 µg/mL; in assay [6], 0.31 µg/mL. In addition, the MIC in assay [7] is 0.63 µg/mL; in assay [8], 0.16 µg/mL; in assay [9], 1.25 µg/mL; in assay [10] it was above 80 µg/mL; in [11], 0.31 µg/mL; in assay [12], 0.63 µg/mL.
Take `O=C(O)C(F)(F)F.c1cc2cc(-c3ccc(-c4cc5ccc(C6=NCCN6)cc5[nH]4)cc3)[nH]c2cc1C1=NCCN1`: the MIC in assay [1] amounted to 0.16 µg/mL; in assay [2], 1.25 µg/mL; in assay [3] it was 0.31 µg/mL; in assay [4] it was 0.31 µg/mL; in [5], 7.5 µg/mL; in [6] it was 0.16 µg/mL. Besides, the MIC in assay [7] is 0.16 µg/mL; in [8], 0.16 µg/mL; in assay [9] it was 0.63 µg/mL; in [10], above 80 µg/mL; in assay [11], 1.25 µg/mL; in assay [12], 0.16 µg/mL. Also, the figures for the Ratio in [15] and in assay [16] were 8 and 6, respectively.
For the compound `CC(=O)O.c1cc2cc(-c3ccc(-c4cc5ccc(C6=NCCCN6)cc5[nH]4)nc3)[nH]c2cc1C1=NCCCN1`, the MIC in [1] amounted to 0.16 µg/mL; in [2] it was 0.63 µg/mL; in assay [3], 5 µg/mL; in assay [4], 0.16 µg/mL; in [5], 2.5 µg/mL; in [6], 0.16 µg/mL. Also, the MIC in [7] is 0.16 µg/mL; in assay [8] it was 0.63 µg/mL; in assay [9] it was 2.5 µg/mL; in assay [10], 20 µg/mL; in assay [11], 2.5 µg/mL; in assay [12], 0.16 µg/mL.
